The source of these data is ChEMBL document CHEMBL4184239, “Therapeutic effects of isothiocyanate prodrugs on rheumatoid arthritis” (Bioorg Med Chem Lett, 2018).

A word on the half-life: it is the time in which the quantity being followed falls by half. A low value points to rapid decline. What is called Tmax is the time from dosing to the highest level.

Active and inactive are the calls of the source. The rule behind the calls is not given here.

For data set [1], the system named is Rattus norvegicus. Description: Anti-inflammatory activity in Wistar rat model of Freund's complete adjuvant-induced rheumatoid arthritis model assessed as reduction in paw swelling at 1 mg/kg, po dosed every day from day 16 after initial inflammation. Format: functional, organism-based. An outline of the steps:
(§1)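 Wistar rats with Freund's complete adjuvant-induced arthritis, 30 randomized into 5 groups; oral daily dosing from day 16 after initial inflammation, reference 1 mg/kg, test 10, 20, 40 mg/kg; paw swelling degree tracked over days; P < .05 vs model group.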

The test system of data set [2] is Rattus norvegicus. Description: Anti-inflammatory activity in Wistar rat model of Freund's complete adjuvant-induced rheumatoid arthritis model assessed as reduction in paw swelling at 1 mg/kg, po dosed every day from day 16 after initial inflammation and measured after 10 days. The format is functional, organism-based. The method, boiled down: as §1
The nature of another data set: in vivo. To be noted: rat.
The next data set can be described thus: clinical. To be noted: human, in vivo.
The nature of data set [3]: Stability in HEPES buffer at pH 4.4 measured within 24 hrs by HPLC method. Format: physicochemical. The note with it: pH 4.4, 24 h. The method, boiled down:
(§2)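 Prodrug incubated in HEPES buffer at pH 4.4 or pH 7.4; concentrations of prodrug and released isothiocyanate followed over time (up to 24 h and beyond) to build concentration–time curves.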

Data set [4] in a line: Prodrug conversion in mouse plasma assessed as formation of 5-(4-isothiocyanatobutylthio)-1-phenyl-1H-tetrazole measured after 24 hrs by HPLC method. Format: ADME, cell-free.
Data set [5] can be described thus: Prodrug conversion in mouse plasma assessed as Tmax for formation of 5-(4-isothiocyanatobutylthio)-1-phenyl-1H-tetrazole measured after 24 hrs by HPLC method. The format is ADME, cell-free.
Data set [6] in a line: Half life in mouse plasma by HPLC method. The format is ADME, cell-free.
Data set [7] can be described thus: Stability in mouse plasma assessed as time duration for complete drug degradation by HPLC method. Format: ADME, cell-free.
The species named for data set [8] is Danio rerio. Description: Anti-inflammatory activity in EGFP transgenic Zebrafish model of neutrophil inflammation assessed as reduction in number of neutrophil migration at 0.5 ug/ml incubated for 3 hrs by stereofluorescence microscopy. Format: functional, organism-based. An outline of the steps:
(§3)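 72 h post-fertilization EGFP transgenic zebrafish, 24 larvae split into 4 groups (vehicle control, reference, two test articles); compound added to culture wells for 3 h; migrating neutrophils counted; P vs control by statistical comparison.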

The test system of data set [9] is Rattus norvegicus. In words: Anti-inflammatory activity in Sprague-Dawley rat model of carrageenan-induced paw edema assessed as reduction in hind paw volume at 10 to 50 mg/kg, po dosed for 2 times at 6 hrs after carrageenan injection measured after 8 to 10 hrs. Format: functional, organism-based. To be noted: in the assay text read “at 2 and 6 hrs” for “at 6 hrs”. An outline of the steps:
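Sprague-Dawley rats, 30 randomized into 5 groups (6 per group); oral dosing twice, at 2 h and 6 h after finishing carrageenan injection into paw; reference 5 mg/kg, test 10, 20, 50 mg/kg; swelling followed over time (to 10 h); significance vs model group.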
On the technique in general: In the carrageenan paw model, swelling and tenderness develop within hours.

Data set [10] deals with Rattus norvegicus. Description: Toxicity in Wistar rat model of Freund's complete adjuvant-induced rheumatoid arthritis model assessed as increase in body weight at 10 mg/kg, po dosed every day from day 16 after initial inflammation (reference value: 84.6 g). The note with it: in vivo. The format is organism-based.
Data set [11] deals with Rattus norvegicus. In words: Toxicity in Wistar rat model of Freund's complete adjuvant-induced rheumatoid arthritis model assessed as increase in body weight at 20 mg/kg, po dosed every day from day 16 after initial inflammation (reference value: 84.6 g). Format: organism-based. To be noted: in vivo.
The test system of data set [12] is Rattus norvegicus. Description: Toxicity in Wistar rat model of Freund's complete adjuvant-induced rheumatoid arthritis model assessed as increase in body weight at 40 mg/kg, po dosed every day from day 16 after initial inflammation (reference value: 84.6 g). The note with it: in vivo. Format: organism-based.
The subject of data set [13] is Rattus norvegicus. Description: Anti-inflammatory activity in Wistar rat model of Freund's complete adjuvant-induced rheumatoid arthritis model assessed as reduction in paw swelling at 10 to 40 mg/kg, po dosed every day from day 16 after initial inflammation. The format is functional, organism-based. An outline of the steps:
as §1

Data set [14] relates to Rattus norvegicus. Description: Anti-inflammatory activity in Wistar rat model of Freund's complete adjuvant-induced rheumatoid arthritis model assessed as reduction in paw swelling at 10 to 20 mg/kg, po dosed every day from day 16 after initial inflammation and measured after 10 days. The format is functional, organism-based. The method, boiled down: as §1
Data set [15] relates to Mus musculus. In words: Toxicity in Kunming white mouse assessed as survival at 200 mg/kg, po dosed everyday for 5 weeks. The format is organism-based. To be noted: in vivo, 840 h. An outline of the steps:
(§4)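 Mice were dosed orally once daily at 200 mg/kg for 5 weeks alongside an untreated control group. Survival and body weight were recorded over the dosing period and compared with controls.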

Data set [16] concerns Mus musculus. Description: Toxicity in Kunming white mouse assessed as effect on body weight at 200 mg/kg, po dosed everyday for 5 weeks measured from day 30 onwards. The format is organism-based. The note with it: in vivo, 840 h. An outline of the steps:
as §4

For data set [17], the species on record is Danio rerio. In words: Potency index, ratio of dexamethasone to test compound anti-inflammatory activity in EGFP transgenic Zebrafish model of neutrophil inflammation assessed as reduction in number of neutrophil migration incubated for 3 hrs by stereofluorescence microscopy. The format is functional.
Data set [18] has as its system Rattus norvegicus. In words: Anti-inflammatory activity in Wistar rat model of Freund's complete adjuvant-induced rheumatoid arthritis model assessed as reduction in paw swelling at 10 mg/kg, po dosed every day from day 16 after initial inflammation and measured after 10 days. The format is functional, organism-based. The method, boiled down: as §1
Data set [19] is described as follows: Drug level in HEPES buffer at pH 7.4 treated with 2-(2-(2-(dimethylamino)ethoxy)ethoxy)ethyl 4-(1-phenyl-1H-tetrazol-5-ylthio)butylcarbamodithioate assessed as active compound formation measured at 2 hrs by HPLC method. The format is physicochemical. To be noted: pH 7.4, 2 h. An outline of the steps: as §2
Data set [20] in a line: Drug level in HEPES buffer at pH 7.4 treated with 2-(2-(2-(dimethylamino)ethoxy)ethoxy)ethyl 4-(1-phenyl-1H-tetrazol-5-ylthio)butylcarbamodithioate assessed as active compound formation measured during 2 to 30 hrs by HPLC method. Format: physicochemical. The method, boiled down: as §2
Data set [21] can be described thus: Drug level in mouse plasma treated with 2-(2-(2-(dimethylamino)ethoxy)ethoxy)ethyl 4-(1-phenyl-1H-tetrazol-5-ylthio)butylcarbamodithioate assessed as active compound formation measured after 24 hrs by HPLC method. Format: ADME, cell-free.
The nature of data set [22]: Prodrug conversion in mouse plasma assessed as formation of 1-isothiocyanato-4-(methylsulfinyl)butane measured after 24 hrs by HPLC method. The format is ADME, cell-free.
The nature of data set [23]: Prodrug conversion in mouse plasma assessed as Tmax for formation of 1-isothiocyanato-4-(methylsulfinyl)butane measured after 24 hrs by HPLC method. Format: ADME, cell-free.
The species named for data set [24] is Danio rerio. Description: Anti-inflammatory activity in EGFP transgenic Zebrafish model of neutrophil inflammation assessed as reduction in number of neutrophil migration at 5 ug/ml incubated for 3 hrs by stereofluorescence microscopy. Format: functional, organism-based. An outline of the steps:
as §3

The species named for data set [25] is Danio rerio. In words: Anti-inflammatory activity in EGFP transgenic Zebrafish model of neutrophil inflammation assessed as reduction in number of neutrophil migration at 30 ug/ml incubated for 3 hrs by stereofluorescence microscopy. The format is functional, organism-based. An outline of the steps:
as §3

Regarding `CN(Cc1cnc2nc(N)nc(N)c2n1)c1ccc(C(=O)N[C@@H](CCC(=O)O)C(=O)O)cc1`, the outcome in the data set on Rattus norvegicus [1] and in the data set on Rattus norvegicus [2] was Active.

For `C[S+]([O-])CCCCN=C=S` (stereo not given) [SULFORAPHANE], the half-life in the data set “in vivo” is 2.2 h; in “clinical”, 1.77 h.

`CN(C)CCOCCOCCSC(=S)NCCCCSc1nnnn1-c1ccccc1`: in [3], the Stability result is on record as “Stable”. The Drug metabolism entry in [4] was “Metabolite_Detected”. The Tmax in [5] came out at 2 h. Besides, the half-life in data set [6] was 6 h. Moreover, in data set [7], the Time is 10 h. Besides, the result in the data set filed under Danio rerio [8], in the data set on Rattus norvegicus [9], in the data set with Rattus norvegicus [13], in the data set with Rattus norvegicus [14] and with Rattus norvegicus [18] was Active. Further, the Activity is 80.8 g in the data set with Rattus norvegicus [10]; 70.8 g in the data set on Rattus norvegicus [11]; 58.2 g in the data set with Rattus norvegicus [12]; “Non-Toxic” in the data set with Mus musculus [15]; “Non-Toxic” with Mus musculus [16]. For the same compound, the Ratio in the data set listed under Danio rerio [17] is 300.

For the compound `S=C=NCCCCSc1nnnn1-c1ccccc1`, the Drug uptake result in data set [19], in data set [20] and in [21] was “Active” each time.

Consider `CN(C)CCOCCOCCSC(=S)NCCCC[S+](C)[O-]` (stereo not given), for which the Stability result in [3] is recorded as “Stable”. In addition, the Drug metabolism entry in data set [22] is reported as “Metabolite_Detected”. Besides, the time of peak concentration (Tmax) in data set [23] was 2 h. The half-life in data set [6] is 6 h. For the same compound, the Time in data set [7] is 24 h. Moreover, the result in the data set listed under Danio rerio [24] was Active.

As for `C[C@@H]1C[C@H]2[C@@H]3CCC4=CC(=O)C=C[C@]4(C)[C@@]3(F)[C@@H](O)C[C@]2(C)[C@@]1(O)C(=O)CO`, the result in the data set listed under Danio rerio [25] was Active.
